Screens deposited in PubChem BioAssay by several laboratories.
SF1 activator – activates the human nuclear receptor SF-1. Q13285. CHO-K1 Gal4-SF-1 LBD luciferase reporter; % increase over DMSO SF-1-specific signal. activation, % at 10 µM. 1.9% of 65,000 active;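 active = activation above the mean activation of all tested compounds plus 3 SD, cut at about 50% in these data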
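Material: Gal4–SF-1 LBD one-hybrid luciferase reporter in CHO-K1 cells | Amount: 4,000 cells per well | Compound dosing: 10 µM single point, 1% DMSO | Schedule: 20 h compound treatment, 37 °C | Measured by: SteadyLite luciferase luminescence | Evaluation: Percent activation versus DMSO | Control set: DMSO-treated SF-1-transfected cells as negative, DMSO-treated mock-transfected cells lacking SF-1 as background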
RORa activator – RORA (human) activation; CHO-K1 Gal4-RORA LBD luciferase reporter, luminescence; percent increase over mock-subtracted basal signal; activation, % at 10 µM; 1.5% of 65,000 active; P35398;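 active = activation above the mean of all tested compounds plus 3 SD, cut at about 49% in these data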
D1 allo mod – allosterically modulates the human D1 dopamine receptor. P21728. HEK293 D1, CRE-luciferase, dopamine EC30 potentiation; actives deviate in either direction. B-score at 10 µM. 5.9% of 58,000 active. AID 641;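 active = luminescence count or its row- and column-corrected plate score outside the 99.7% band of the plate's sample wells, on either side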
M1 agonist – activates the M1 muscarinic receptor; CHO-M1 cells, Fluo-4 calcium fluorescence, agonist mode; active compounds read high; B-score at 10 µM; 3% of 64,000 active; AID 626;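 active = fluorescence rise, raw or as B-score row- and column-corrected plate score, outside the 99.7% band of its plate's samples, either direction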
M1 antagonist – M1 muscarinic receptor (rat) antagonism; CHO-M1 cells, Fluo-4 calcium, ACh EC80 antagonist mode; active compounds read low; B-score at 10 µM; 3.4% of 64,000 active; AID 628;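 active = calcium fluorescence response, raw or row-and-column corrected B-score, differing from the plate sample mean either way at a set confidence level, mostly lower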
Target sequence (P08482 whole entry, looked up): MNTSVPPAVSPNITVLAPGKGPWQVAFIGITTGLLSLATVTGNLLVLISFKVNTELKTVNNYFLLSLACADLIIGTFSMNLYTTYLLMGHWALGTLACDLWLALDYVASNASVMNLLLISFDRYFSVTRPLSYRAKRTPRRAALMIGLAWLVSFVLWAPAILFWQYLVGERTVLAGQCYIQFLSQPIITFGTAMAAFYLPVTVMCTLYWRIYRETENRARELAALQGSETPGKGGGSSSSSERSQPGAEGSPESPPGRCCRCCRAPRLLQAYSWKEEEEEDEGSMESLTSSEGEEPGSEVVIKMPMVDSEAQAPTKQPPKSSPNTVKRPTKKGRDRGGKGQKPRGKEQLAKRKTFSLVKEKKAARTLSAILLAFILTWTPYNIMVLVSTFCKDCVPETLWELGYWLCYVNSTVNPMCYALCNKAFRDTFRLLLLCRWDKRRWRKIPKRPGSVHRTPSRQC
Htt clearance – compounds clearing mutant huntingtin protein; inhibition, % at 1.5 µM; 0.42% of 47,000 active; HeLa Exon1htt(103Q)mCFP, aggregate imaging; zero = plate's median compound well;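 active = inhibition of aggregate fluorescence above about 70%, also judged a hit by eye on the cell image, limit read from the data, passing the limit was not always enough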;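 also: cells exposed to compound for three days before fixation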
M1 antag conf – confirmation of rat M1 muscarinic receptor antagonists. shares compounds with M1 antagonist. CHO-M1 cells, Fluo-4 calcium, ACh EC80 antagonism; active compounds read low. calcium response (max-min fluorescence) at 10 µM. 43% of 1,700 active;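 active = calcium response below the same-plate mean of wells given acetylcholine alone at its 80%-effect dose, minus 3 SD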
mGluR4 antag – selectivity test for M1 antagonists: human mGluR4 receptor | shares compounds with M1 antagonist | CHO-mGluR4 calcium flux, Fluo-4 fluorescence, glutamate EC80; active compounds read low | fluorescence response (max-min) at 10 µM | 0.9% of 1,700 active | AID 678;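 active = fluorescence response below the plate's average for near-maximal glutamate wells, less 3 SD of those wells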;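 also: raw unnormalized fluorescence span taken in the window right after glutamate addition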
Large screens that a line does not name were inactive (follow-up assays come after a bar, where shown). An excerpt weighted towards active compounds, which were near 11% of everything screened.

Cn1c(=O)[nH]c(=O)c2c1nc(Br)n2CCC(=O)c1ccccc1	none
CCC(Sc1nc2c(cnn2-c2ccccc2)c(=O)[nH]1)C(=O)OC (stereo unspecified)	M1 antagonist -2.4 (no result: Htt clearance) | M1 antag conf inactive | mGluR4 antag inactive
Cc1[nH]c2ccccc2c1[C@H]1[C@@H](CC#N)C1(C)C	none (no result: SF1 activator, RORa activator, D1 allo mod, M1 agonist, M1 antagonist)
COc1ccccc1-n1c(C)nnc1SCC(N)=O	M1 antagonist -4.3 (no result: Htt clearance) | M1 antag conf inactive | mGluR4 antag inactive
Cc1ccc(Nc2nc(OC(C(F)(F)F)C(F)(F)F)nc(N3CCOCC3)n2)cc1	M1 antagonist -3.7 (no result: SF1 activator, RORa activator) | M1 antag conf inactive | mGluR4 antag inactive
CN1CCN(CC(=O)N(C)c2nc(-c3ccccc3)cs2)CC1	none (no result: Htt clearance)
C=CCOC(=O)Nc1c(C(=O)OC)[nH]c2ccc(Cl)cc12	none
CCOc1ccc2nc(N3CCC(C(=O)N4CCN(C5CCCCC5)CC4)CC3)sc2c1	M1 antagonist -2.9 (no result: Htt clearance) | M1 antag conf 378 | mGluR4 antag inactive
COC(=O)c1ccccc1NC(=O)c1cc2ncc(Br)cn2n1	none
O=C(Nc1ccccc1C(=O)NC(Cc1ccccc1)C(=O)NC1CCCCCC1)c1ccccc1 (stereo unspecified)	none (no result: SF1 activator, RORa activator, D1 allo mod, M1 agonist, M1 antagonist)
COc1cc2[nH]c3c(=O)n(CCN(C(C)C)C(C)C)cnc3c2cc1OC	M1 antagonist -4.6 (no result: Htt clearance) | M1 antag conf inactive | mGluR4 antag inactive
CC(=O)c1ccccc1OCC(O)CN1CCN(C(c2ccccc2)c2ccccc2)CC1 (stereo unspecified)	M1 antagonist -7.9 (no result: D1 allo mod, Htt clearance) | M1 antag conf 133 | mGluR4 antag inactive
Cc1cc(-c2nnc(SCc3ccccn3)o2)no1	M1 antagonist -1.8 | M1 antag conf inactive | mGluR4 antag inactive
CCOc1ccc(N2CC(C(=O)Nc3ccccc3F)CC2=O)cc1 (stereo unspecified)	none (no result: Htt clearance)
COc1cccc(C(=O)N(Cc2cc3cc(C)ccc3[nH]c2=O)CC2CCCO2)c1 (stereo unspecified)	none (no result: M1 agonist, M1 antagonist, Htt clearance)
CCCn1cnc2cc(NCc3cccc(OC)c3)ccc21	M1 antagonist -2.39 | M1 antag conf 397 | mGluR4 antag inactive
CC(C)Sc1nc(SCC(=O)NCc2ccco2)c2c3c(sc2n1)COC(C)(C)C3	M1 antagonist -1.9 (no result: D1 allo mod, Htt clearance) | M1 antag conf inactive | mGluR4 antag inactive
COCCn1c(C)cc(C(=O)COC(=O)c2c(C)nn(Cc3ccccc3)c2C)c1C	none (no result: D1 allo mod, Htt clearance)
c1ccc(CN2CCN(CCN3CCn4c3nc3ccccc34)CC2)cc1	M1 antagonist -2.05 (no result: Htt clearance) | M1 antag conf 566 | mGluR4 antag inactive
CN(CC(=O)Nc1ccc(C#N)cc1)Cc1ccc(Cl)cc1	none (no result: Htt clearance)
CCOc1cc(C)nc(N2CCN(C3CCCCC3)CC2)n1	M1 antagonist -3.29 (no result: Htt clearance) | M1 antag conf 444 | mGluR4 antag inactive
CC1=NC(C(F)(F)F)(C(F)(F)F)C2=C(CC(C)(C)CC2=O)N1Cc1ccco1	none (no result: Htt clearance)
COc1cccc(C(c2sc3nc(C)nn3c2O)N2CCc3ccccc3C2)c1 (stereo unspecified)	none (no result: Htt clearance)
CC1CCc2c(C(=O)N3CCN(S(=O)(=O)c4cccs4)CC3)csc2C1 (stereo unspecified)	none (no result: Htt clearance)
c1coc(-c2nnc3sc(Cc4cccs4)nn23)c1	none (no result: D1 allo mod)
O=C(NC1CCCCC1)c1nn2c(C(F)(F)F)cc(-c3ccco3)nc2c1Br	none (no result: Htt clearance)
Cc1cc(C)c2c(CN3CCN(Cc4ccc5c(c4)OCO5)CC3)cc(=O)oc2c1C	M1 antagonist -6.15 (no result: Htt clearance) | M1 antag conf 376 | mGluR4 antag inactive
CCOc1ccc(C2C(C#N)=C(N)Oc3cc(C)n(CCN(C)C)c(=O)c32)cc1OCC (stereo unspecified)	none
Clc1cc(Br)ccc1OCCOCCN1CCOCC1	M1 antagonist -0.73 (no result: D1 allo mod) | M1 antag conf inactive | mGluR4 antag inactive
Cn1c(=O)c2c(nc(SCC(=O)N3CCc4ccccc43)n2Cc2ccccc2)n(C)c1=O	none (no result: Htt clearance)
